Columns and labels:
[1] = biological target: T1, Protein deacetylase HDAC6 (Homo sapiens, UniProt Q9UBN7); assay: Inhibition of HDAC6 (unknown origin)
T1 sequence (Q9UBN7 whole entry): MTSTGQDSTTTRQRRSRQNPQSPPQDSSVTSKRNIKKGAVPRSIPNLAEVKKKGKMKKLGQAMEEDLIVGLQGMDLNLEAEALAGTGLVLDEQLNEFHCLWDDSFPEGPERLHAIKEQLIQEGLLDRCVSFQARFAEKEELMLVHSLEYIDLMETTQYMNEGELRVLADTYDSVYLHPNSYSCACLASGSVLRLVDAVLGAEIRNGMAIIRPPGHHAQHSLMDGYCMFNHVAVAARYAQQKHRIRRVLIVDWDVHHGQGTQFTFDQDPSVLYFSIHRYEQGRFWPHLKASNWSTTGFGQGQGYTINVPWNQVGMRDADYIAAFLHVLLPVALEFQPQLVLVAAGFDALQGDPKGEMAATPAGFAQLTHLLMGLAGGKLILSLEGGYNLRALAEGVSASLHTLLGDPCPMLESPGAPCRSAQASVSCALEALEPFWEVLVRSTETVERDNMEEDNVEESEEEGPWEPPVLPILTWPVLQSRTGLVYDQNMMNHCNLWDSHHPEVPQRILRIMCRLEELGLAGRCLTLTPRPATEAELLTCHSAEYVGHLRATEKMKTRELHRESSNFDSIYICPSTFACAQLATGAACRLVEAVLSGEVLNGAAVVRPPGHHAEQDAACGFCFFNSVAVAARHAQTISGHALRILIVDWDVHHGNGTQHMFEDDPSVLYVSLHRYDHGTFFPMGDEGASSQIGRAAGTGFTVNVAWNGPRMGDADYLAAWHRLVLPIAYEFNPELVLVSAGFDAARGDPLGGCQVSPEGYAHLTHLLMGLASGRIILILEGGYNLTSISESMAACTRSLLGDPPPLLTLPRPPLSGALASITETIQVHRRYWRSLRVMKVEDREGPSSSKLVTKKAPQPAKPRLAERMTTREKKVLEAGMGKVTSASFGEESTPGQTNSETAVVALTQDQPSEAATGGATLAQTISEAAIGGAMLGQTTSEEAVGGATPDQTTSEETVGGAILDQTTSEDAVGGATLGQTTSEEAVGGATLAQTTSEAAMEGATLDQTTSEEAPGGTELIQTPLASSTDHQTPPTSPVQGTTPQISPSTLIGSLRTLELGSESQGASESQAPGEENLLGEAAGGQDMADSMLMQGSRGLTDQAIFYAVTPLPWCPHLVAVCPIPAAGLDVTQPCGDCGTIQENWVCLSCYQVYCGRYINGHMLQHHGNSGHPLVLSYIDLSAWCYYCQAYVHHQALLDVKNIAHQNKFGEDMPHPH

Histone deacetylase 2 = Histone deacetylase 2 (Homo sapiens, UniProt Q92769); assay: Inhibition of HDAC2 (unknown origin)
Chain of Histone deacetylase 2 (Q92769 whole entry): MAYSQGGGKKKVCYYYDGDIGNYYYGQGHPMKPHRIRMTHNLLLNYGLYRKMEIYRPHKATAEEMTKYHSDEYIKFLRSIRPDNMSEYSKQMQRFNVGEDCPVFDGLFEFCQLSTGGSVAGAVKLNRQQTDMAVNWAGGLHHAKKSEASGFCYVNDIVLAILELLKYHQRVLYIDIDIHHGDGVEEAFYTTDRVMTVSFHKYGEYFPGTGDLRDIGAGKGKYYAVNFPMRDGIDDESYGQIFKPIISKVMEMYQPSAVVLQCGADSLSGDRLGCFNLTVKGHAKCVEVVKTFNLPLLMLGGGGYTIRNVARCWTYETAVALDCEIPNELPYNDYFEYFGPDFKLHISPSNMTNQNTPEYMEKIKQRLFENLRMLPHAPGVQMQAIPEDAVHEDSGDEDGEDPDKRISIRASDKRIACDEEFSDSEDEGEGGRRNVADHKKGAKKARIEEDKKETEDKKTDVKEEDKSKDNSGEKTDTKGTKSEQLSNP

Histone deacetylase 3 = Histone deacetylase 3 (Homo sapiens, UniProt O15379); assay: Inhibition of HDAC3 (unknown origin)
Chain of Histone deacetylase 3 (O15379 whole entry): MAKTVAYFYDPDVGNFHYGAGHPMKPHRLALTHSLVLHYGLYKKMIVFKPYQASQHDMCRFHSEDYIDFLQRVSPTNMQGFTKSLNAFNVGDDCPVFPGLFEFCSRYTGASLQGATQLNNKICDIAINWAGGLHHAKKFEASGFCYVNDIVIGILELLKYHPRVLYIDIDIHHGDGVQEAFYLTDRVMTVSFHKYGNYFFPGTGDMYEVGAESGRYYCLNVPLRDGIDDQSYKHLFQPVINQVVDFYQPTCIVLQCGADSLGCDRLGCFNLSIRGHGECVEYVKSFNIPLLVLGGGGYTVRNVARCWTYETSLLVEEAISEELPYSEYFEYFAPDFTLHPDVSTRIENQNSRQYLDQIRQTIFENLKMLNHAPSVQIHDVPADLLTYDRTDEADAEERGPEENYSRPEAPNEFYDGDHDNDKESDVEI

[2] = AUC (0 to infinity) in CD1 mouse at 15 mg/kg, po; format: ADME, organism-based; design: time infinity, dose 15 mg/kg, route oral; conditions: plasma
Summary of the method: (§1)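 CD-1 mice got single doses of 5 mg/kg iv or 15 mg/kg orally. The iv vehicle was water with 3% DMSO and 9.7% encapsin. The oral vehicle was water with 5% DMSO and 9.5% encapsin. Plasma PK parameters were calculated, including AUC0–∞, clearance, half-life, Vss, cmax and oral bioavailability.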

[3] = Volume of distribution at steady state in CD1 mouse at 5 mg/kg, iv and 15 mg/kg, po; format: ADME, organism-based; conditions: in vivo, read-out: Vdss; summary of the method: as §1
[4] = Tmax in CD1 mouse at 5 mg/kg, iv and 15 mg/kg, po; format: ADME, organism-based; conditions: in vivo; summary of the method: as §1
[5] = Clearance in CD1 mouse at 5 mg/kg, iv and 15 mg/kg, po; format: ADME, organism-based; conditions: in vivo; summary of the method: as §1
[6] = AUC (0 to infinity) in CD1 mouse at 5 mg/kg, iv; format: ADME, organism-based; design: time infinity, dose 5 mg/kg, route intravenous; conditions: plasma; summary of the method: as §1
[7] = Cmax in CD1 mouse at 5 mg/kg, iv; format: ADME, organism-based; design: dose 5 mg/kg, route intravenous; conditions: in vivo; summary of the method: as §1
A549 = assay: Cytotoxicity against human A549 cells; format: functional, cell-based
HCT-116 = assay: Cytotoxicity against human HCT116 cells; format: functional, cell-based
K562 = assay: Cytotoxicity against human K562 cells; format: functional, cell-based
Histone deacetylase = assay: Inhibition of HDAC in human Hela cell nuclear extract after 15 mins; format: protein assay
[8] = Cmax in CD1 mouse at 15 mg/kg, po; conditions: CD1, mouse, in vivo
[9] = Oral bioavailability in CD1 mouse at 15 mg/kg; conditions: in vivo
[10] = Terminal half life in CD1 mouse at 5 mg/kg, iv and 15 mg/kg, po; format: ADME, organism-based; conditions: in vivo, read-out: beta t1/2 (converted); summary of the method: as §1
[11] = biological target: T2, Voltage-gated inwardly rectifying potassium channel KCNH2 (Homo sapiens, UniProt Q12809); assay: Inhibition of human ERG channel
T2 sequence (Q12809 whole entry): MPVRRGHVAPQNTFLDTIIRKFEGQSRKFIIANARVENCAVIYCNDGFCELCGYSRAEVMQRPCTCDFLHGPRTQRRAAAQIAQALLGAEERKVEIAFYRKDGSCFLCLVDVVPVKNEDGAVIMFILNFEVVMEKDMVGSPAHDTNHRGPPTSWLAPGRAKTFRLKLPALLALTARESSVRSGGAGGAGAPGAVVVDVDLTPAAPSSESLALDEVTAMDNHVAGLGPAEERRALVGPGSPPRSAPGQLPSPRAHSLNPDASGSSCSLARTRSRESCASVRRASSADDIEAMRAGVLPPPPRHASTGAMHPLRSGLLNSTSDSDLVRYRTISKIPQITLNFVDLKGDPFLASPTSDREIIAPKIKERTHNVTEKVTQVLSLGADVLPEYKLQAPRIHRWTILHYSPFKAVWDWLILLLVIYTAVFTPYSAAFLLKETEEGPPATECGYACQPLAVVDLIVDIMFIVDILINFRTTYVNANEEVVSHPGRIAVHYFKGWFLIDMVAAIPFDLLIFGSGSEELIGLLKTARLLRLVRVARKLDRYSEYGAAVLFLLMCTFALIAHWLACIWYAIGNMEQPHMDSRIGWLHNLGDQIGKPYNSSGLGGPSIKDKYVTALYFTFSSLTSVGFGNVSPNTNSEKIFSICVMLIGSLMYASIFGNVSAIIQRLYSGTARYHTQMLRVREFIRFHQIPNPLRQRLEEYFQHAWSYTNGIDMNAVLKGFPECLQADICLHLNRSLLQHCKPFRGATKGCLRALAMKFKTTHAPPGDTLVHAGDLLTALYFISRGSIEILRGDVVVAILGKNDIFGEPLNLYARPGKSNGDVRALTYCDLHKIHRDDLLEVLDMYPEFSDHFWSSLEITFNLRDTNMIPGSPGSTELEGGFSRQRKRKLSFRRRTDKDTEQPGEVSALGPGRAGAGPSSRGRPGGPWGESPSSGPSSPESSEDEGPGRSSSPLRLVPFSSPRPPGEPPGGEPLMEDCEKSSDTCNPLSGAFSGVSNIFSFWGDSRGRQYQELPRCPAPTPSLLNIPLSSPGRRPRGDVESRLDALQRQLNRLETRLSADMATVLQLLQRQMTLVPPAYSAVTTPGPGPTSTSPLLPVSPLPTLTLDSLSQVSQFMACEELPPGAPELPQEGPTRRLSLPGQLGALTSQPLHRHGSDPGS

[12] = Solubility of the compound at pH 7.4; format: physicochemical; conditions: buffer
[13] = Metabolic stability in human liver microsomes after 30 mins by LC-MS/MS analysis; format: ADME, Microsome; conditions: read-out: Stability
Summary of the method: (§2)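 Compounds were incubated with mouse or human liver microsomal preparation for 30 min at 37 °C. The reaction was stopped with CH3CN. Unmetabolized compound was quantified by LC-MS/MS in MRM mode and reported as percent remaining. Replicates n ≥ 2, mean values given.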

[14] = Metabolic stability in mouse liver microsomes after 30 mins by LC-MS/MS analysis; format: ADME, Microsome; conditions: read-out: Stability; summary of the method: as §2
[15] = biological target: T2, Voltage-gated inwardly rectifying potassium channel KCNH2; assay: Displacement of [3H]astemizole from human ERG channel transfected in HEK293 cells after 60 mins by liquid scintillation counting analysis; format: cell-based

SMILES	IC50 (A549) [nM]	IC50 (HCT-116) [nM]	IC50 (K562) [nM]	IC50 (Histone deacetylase) [µM]	other results
O=C(/C=C/c1ccc2c(c1)C(=O)CC1(CCN(CCc3ccccc3)CC1)O2)NO	551	201	180	0.113	IC50 [1]: 160 nM; IC50 (Histone deacetylase 2): 190 nM; IC50 (Histone deacetylase 3): 130 nM; AUC(0-inf) [2]: 1600 ng·h/mL; Vd [3]: 8.6 L/kg; Tmax [4]: 15 min; clearance [5]: 79.8 mL/min/kg; AUC(0-inf) [6]: 1040 ng·h/mL; Cmax [7]: 6.34 µM; Cmax [8]: 2490 nM; bioavailability [9]: 51.1%
CN1CCC2(CC1)Oc1ccc(/C=C/C(=O)NO)cc1C(=O)N2C	3540	1400	1700	0.527	
CN1CCC2(CC1)NC(=O)c1cc(/C=C/C(=O)NO)ccc1O2	2700	886	1490	0.099	
O=C(/C=C/c1ccc2c(c1)C(=O)N(Cc1ccccc1)C1(CCN(Cc3ccccc3)CC1)O2)NO	2620	1870	1720	0.54	
O=C(/C=C/c1ccc2c(c1)C(=O)N(Cc1ccccc1)C1(CCN(Cc3ccc(F)cc3)CC1)O2)NO	3040	2030	1570	0.667	
O=C(/C=C/c1ccc2c(c1)C(=O)NC1(CCN(Cc3ccc(F)cc3)CC1)O2)NO	1670	498	961	0.103	AUC(0-inf) [2]: 1980 ng·h/mL; Vd [3]: 3.1 L/kg; Tmax [4]: 5 min; clearance [5]: 44.3 mL/min/kg; half-life [10]: 414 min; AUC(0-inf) [6]: 1880 ng·h/mL; Cmax [7]: 13 µM; inhibition (INH) [11]: 70%; solubility [12]: > 200 µM; remaining at 0.5 h [13]: 71%; remaining at 0.5 h [14]: 98%; Cmax [8]: 5050 nM; bioavailability [9]: 35%
O=C(/C=C/c1ccc2c(c1)C(=O)NC1(CCNCC1)O2)NO	4810	6860	8930	0.078	
CN1C(=O)c2cc(/C=C/C(=O)NO)ccc2OC12CCN(Cc1ccc(F)cc1)CC2	2100	848	734	0.137	remaining at 0.5 h [13]: 60%; remaining at 0.5 h [14]: 39%
O=C(/C=C/c1ccc2c(c1)C(=O)N(Cc1ccccc1)C1(CCNCC1)O2)NO	3190	857	1520	0.059	
CN1C(=O)c2cc(/C=C/C(=O)NO)ccc2OC12CCN(Cc1ccccc1)CC2	2220	979	1330	0.136	
O=C(/C=C/c1ccc2c(c1)C(=O)CC1(CCN(Cc3ccc(F)cc3)CC1)O2)NO	1320	777	681	0.108	IC50 [1]: 190 nM; IC50 (Histone deacetylase 2): 310 nM; IC50 (Histone deacetylase 3): 90 nM; AUC(0-inf) [2]: 1240 ng·h/mL; Vd [3]: 5.9 L/kg; Tmax [4]: 15 min; clearance [5]: 55.8 mL/min/kg; AUC(0-inf) [6]: 1490 ng·h/mL; Cmax [7]: 11 µM; IC50 [15]: 2380 nM; Cmax [8]: 1830 nM; bioavailability [9]: 27.6%
CN1C(=O)c2cc(/C=C/C(=O)NO)ccc2OC12CCNCC2	17900	12100	14200	0.204	
CN1C(=O)c2cc(/C=C/C(=O)NO)ccc2OC12CCN(CCc1ccccc1)CC2	2550	1060	795	0.258	
CN1CCC2(CC1)Oc1ccc(/C=C/C(=O)NO)cc1C(=O)N2Cc1ccccc1	912	326	360	0.174	remaining at 0.5 h [13]: 53%; remaining at 0.5 h [14]: 19%
O=C(/C=C/c1ccc2c(c1)C(=O)NC1(CCN(CCc3ccccc3)CC1)O2)NO	1420	469	494	0.091	remaining at 0.5 h [13]: 68%; remaining at 0.5 h [14]: 46%
O=C(/C=C/c1ccc2c(c1)C(=O)N(Cc1ccccc1)C1(CCN(CCc3ccccc3)CC1)O2)NO	1510	1670	1250	0.645	
